Assay results reported in ChEMBL document CHEMBL4196162, “Target-Directed Self-Assembly of Homodimeric Drugs Against β-Tryptase” (ACS Med Chem Lett, 2018).
pIC50: −log10 of the molar value. Calls of active or inactive are those of the source. The calls are words filed in the database; no cut-off is given here.

Experiments:
[1] = Inhibition of beta-tryptase in human HMC1 cells assessed as decrease in A23187-induced degranulation in supernatant incubated for 2 hrs followed by A23187 addition measured after 1 hr; type: cell-based
In short: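 Cultured HMC1 human mast cells exposed to inhibitor (10 nM to 100 μM) for 2 h, then degranulated with 1 μM A23187 in PBS. After 1 h, supernatant tested for tryptase activity. IC50 and SEM from nonlinear regression with unconstrained Hill slope.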

[2] = Inhibition of beta-tryptase in human HMC1 cells assessed as decrease in A23187-induced degranulation in cell lysates incubated for 2 hrs followed by A23187 addition measured after 1 hr; type: cell-based
In short: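 HMC1 human mast cell lysates tested for tryptase activity in the presence of inhibitor. IC50 and SEM from nonlinear regression with unconstrained Hill slope.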

Homo sapiens = species: Homo sapiens; assay: Reversal inhibition of recombinant human lung beta-tryptase assessed as recovery of enzymatic activity at 10 uM using N-tert-butoxycarbonyl-Gln-Ala-Arg-AMC as substrate measured over 216 hrs
[3] = Inhibition of recombinant human lung beta-tryptase using N-tert-butoxycarbonyl-Gln-Ala-Arg-AMC as substrate incubated for 3 hrs followed by substrate addition measured every 30 secs for 15 mins in presence of 100 pM of tryptase
In short: (§1)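 Purified tryptase tested at several enzyme concentrations. IC50 from nonlinear regression with no Hill slope constraint.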

[4] = Inhibition of recombinant human lung beta-tryptase using N-tert-butoxycarbonyl-Gln-Ala-Arg-AMC as substrate incubated for 3 hrs followed by substrate addition measured every 30 secs for 15 mins in presence of 1 nM of tryptase; in short: as §1
[5] = Inhibition of recombinant human lung beta-tryptase using N-tert-butoxycarbonyl-Gln-Ala-Arg-AMC as substrate incubated for 3 hrs followed by substrate addition measured every 30 secs for 15 mins in presence of 10 pM of tryptase; in short: as §1

- pIC50 [1]: 3.86
- pIC50 [2]: 4.66
Compound: NCc1cccc(C2CCN(C(=O)c3cccc(NC(=O)C(O)C4(O)CCC4)c3)CC2)c1 (stereo unspecified)
- inhibition (Homo sapiens): Active
- pIC50 [3]: 6.77
- pIC50 [4]: 5.09
- pIC50 [5]: 6.19
